One may read the Emax as the greatest response seen or fitted, relative to the assay's reference.

We go through twelve compounds from ChEMBL document CHEMBL3232748, “Effect of the 3- and 4-methyl groups on the opioid receptor properties of N-substituted trans-3,4-dimethyl-4-(3-hydroxyphenyl)piperidines” (2014).

Activity calls are given as the source filed them. The rule behind the calls is not given here.

Experiment [1] deals with Mu-type opioid receptor (Homo sapiens) (UniProt P35372). Nature of the experiment: Antagonist activity at human mu opioid receptor expressed CHO cells assessed as inhibition of [35S]-GTP[gammaS] binding at 10 uM. Type of experiment: cell-based. In outline: (§1)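 Antagonism of [³⁵S]GTPγS binding stimulated by DAMGO (μ), DPDPE (δ) or U69,593 (κ) in CHO cells expressing the human receptor, tested at 10 μM.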
Mu-type opioid receptor (Homo sapiens), sequence (P35372 whole entry): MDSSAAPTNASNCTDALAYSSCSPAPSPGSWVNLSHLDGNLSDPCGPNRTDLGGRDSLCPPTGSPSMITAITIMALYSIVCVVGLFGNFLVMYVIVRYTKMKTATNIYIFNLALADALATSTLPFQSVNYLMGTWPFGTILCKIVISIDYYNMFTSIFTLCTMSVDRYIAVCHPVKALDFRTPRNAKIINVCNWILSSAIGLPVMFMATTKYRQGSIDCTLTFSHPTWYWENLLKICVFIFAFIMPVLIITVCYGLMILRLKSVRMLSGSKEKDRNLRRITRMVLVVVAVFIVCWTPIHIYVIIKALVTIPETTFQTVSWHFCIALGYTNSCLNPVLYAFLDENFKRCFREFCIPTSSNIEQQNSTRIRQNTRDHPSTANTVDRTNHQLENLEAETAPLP
A general note: Binding of GTPγS marks nucleotide exchange on a G protein.

For experiment [2], the target named is Kappa-type opioid receptor (Homo sapiens) (UniProt P41145). Nature of the experiment: Antagonist activity at human kappa opioid receptor expressed CHO cells assessed as inhibition of [35S]-GTP[gammaS] binding at 10 uM. Type of experiment: functional, cell-based. The gist of the method: as §1
Kappa-type opioid receptor (Homo sapiens), sequence (P41145 whole entry): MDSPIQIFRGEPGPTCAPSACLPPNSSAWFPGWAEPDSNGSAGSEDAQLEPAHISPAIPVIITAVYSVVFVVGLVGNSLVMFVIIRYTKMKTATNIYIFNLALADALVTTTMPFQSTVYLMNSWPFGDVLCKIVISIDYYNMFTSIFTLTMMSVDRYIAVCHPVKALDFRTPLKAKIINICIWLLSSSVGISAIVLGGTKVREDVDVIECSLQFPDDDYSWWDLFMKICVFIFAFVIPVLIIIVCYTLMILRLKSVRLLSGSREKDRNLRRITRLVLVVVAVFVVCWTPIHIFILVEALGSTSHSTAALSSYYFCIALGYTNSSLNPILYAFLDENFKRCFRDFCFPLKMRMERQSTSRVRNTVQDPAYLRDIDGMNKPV
The target in experiment [3] is Mu-type opioid receptor (Homo sapiens) (UniProt P35372). Briefly: Agonist activity at human mu opioid receptor expressed CHO cells assessed as inhibition of [35S]-GTP[gammaS] binding at 10 uM. Type of experiment: cell-based. The gist of the method:
(§2)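 Single-point screen at 10 μM for intrinsic agonist activity in a [³⁵S]GTPγS binding assay, using membranes from CHO cells overexpressing the human μ, κ or δ opioid receptor.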

The target of experiment [4] is Kappa-type opioid receptor (Homo sapiens) (UniProt P41145). Briefly: Agonist activity at human kappa opioid receptor expressed CHO cells assessed as inhibition of [35S]-GTP[gammaS] binding at 10 uM. Type of experiment: functional, cell-based. The gist of the method:
as §2

The target of experiment [5] is Delta-type opioid receptor (Homo sapiens) (UniProt P41143). Briefly: Agonist activity at human delta opioid receptor expressed CHO cells assessed as inhibition of [35S]-GTP[gammaS] binding at 10 uM. Type of experiment: functional, cell-based. In outline:
as §2

Experiment [6] has the same target. Briefly: Antagonist activity at human delta opioid receptor expressed CHO cells assessed as inhibition of [35S]-GTP[gammaS] binding at 10 uM. Type of experiment: functional, cell-based. The gist of the method: as §1
Experiment [7] shares this target. Briefly: Agonist activity at human delta opioid receptor expressed CHO cells assessed as inhibition of [35S]-GTP[gammaS] binding. Type of experiment: functional, cell-based. The gist of the method:
(§3)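 Agonist concentration–response in a [³⁵S]GTPγS binding assay at human δ receptor in CHO cells, using eight concentrations chosen to define the upper and lower asymptotes. EC₅₀ and Emax were calculated, with Emax given as a percentage of the maximum for DPDPE run on the same plate. Values are mean ± SE from at least three independent experiments.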

For experiment [8] the target is unchanged. Briefly: Agonist activity at human delta opioid receptor expressed CHO cells assessed as inhibition of [35S]-GTP[gammaS] binding relative to DPDPE maximal response. Type of experiment: functional, cell-based. The gist of the method: as §3
For experiment [9], the species on record is Mus musculus. Briefly: Analgesic activity in mouse assessed as antagonism of morphine-induced antinociception by writhing test. Type of experiment: functional. On the technique in general: An intraperitoneal irritant provokes the stretching counted in writhing tests.
For experiment [10], the species on record is Homo sapiens. Nature of the experiment: Selectivity, ratio of Ke for human delta opioid receptor to ratio of Ke for human kappa opioid receptor. The gist of the method:
(§4)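 Agonist-stimulated [³⁵S]GTPγS binding in CHO cells overexpressing the human receptor, stimulated by DAMGO (μ), DPDPE (δ) or U69,593 (κ). Agonist concentration–response curves were run with or without a fixed test concentration, using at least two test concentrations. Ke = [L]/(DR − 1) was calculated only when the agonist EC₅₀ shifted at least 4-fold. Values are mean ± SE from at least three experiments, and selectivity comes from the Ke values.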

Experiment [11] is filed under the species Homo sapiens. Nature of the experiment: Selectivity, ratio of Ke for human mu opioid receptor to ratio of Ke for human kappa opioid receptor. In outline:
as §4

The species entered for experiment [12] is Mus musculus. Briefly: Analgesic activity in mouse assessed as antagonism of U50488-induced antinociception by writhing test. Type of experiment: functional.

Delta-type opioid receptor (Homo sapiens), sequence (P41143 whole entry): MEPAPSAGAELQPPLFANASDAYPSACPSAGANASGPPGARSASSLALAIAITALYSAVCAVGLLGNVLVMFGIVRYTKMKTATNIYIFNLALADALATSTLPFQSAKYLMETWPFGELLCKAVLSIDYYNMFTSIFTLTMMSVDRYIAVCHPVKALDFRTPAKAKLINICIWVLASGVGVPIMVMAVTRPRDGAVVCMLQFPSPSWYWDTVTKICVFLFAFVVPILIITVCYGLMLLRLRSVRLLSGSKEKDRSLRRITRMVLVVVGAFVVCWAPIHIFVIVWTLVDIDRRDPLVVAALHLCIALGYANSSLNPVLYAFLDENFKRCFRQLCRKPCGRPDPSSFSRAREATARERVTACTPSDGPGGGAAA

`CC1CN(CCCc2ccccc2)CCC1c1cccc(O)c1` (configuration not stated): the result in [1] and in [2] was inactive.

Regarding `CN1CCN(c2cccc(O)c2)CC1`, the result in experiment [2], in [3], in experiment [4] and in experiment [5] was inactive.

For `Oc1cccc(N2CCN(CCCc3ccccc3)CC2)c1`, the outcome in experiment [3], in experiment [4] and in [5] was inactive.

For `CN1CCC(c2cccc(O)c2)CC1`, the outcome in experiment [1], in experiment [6], in experiment [3], in [4] and in experiment [5] was inactive.

Regarding `C[C@H]1CN(CCCc2ccccc2)CCN1c1cccc(O)c1`, the outcome in experiment [3], in experiment [4] and in experiment [5] was inactive.

For `CN1CCC(C)(c2cccc(O)c2)CC1`, the ED50 in experiment [7] was determined as 8.3 µM; in the experiment filed under Mus musculus [9] (Mus musculus), 3.4 mg/kg. Also, the Emax in experiment [8] worked out at 64%.

Take `Oc1cccc(C2CCN(CCCc3ccccc3)CC2)c1`: the results for the Ratio Ke in the experiment listed under Homo sapiens [10] and in the experiment listed under Homo sapiens [11] were 72 and 13, respectively. For the same compound, the result in experiment [1] and in experiment [2] was inactive.

On to `C[C@H]1CN(C)CC[C@@]1(C)c1cccc(O)c1`, for which the outcome in experiment [3], in experiment [4] and in experiment [5] was inactive. Also, the AD50 in the experiment listed under Mus musculus [9] was 0.74 mg/kg; in the experiment filed under Mus musculus [12], above 5 mg/kg.

On to `C[C@H]1CN(C)CCN1c1cccc(O)c1`, for which the outcome in [6], in experiment [3], in experiment [4] and in experiment [5] was inactive.

For `CC1CN(C)CCC1c1cccc(O)c1` (configuration not stated), the result in experiment [6] was inactive.

As to `CC1(c2cccc(O)c2)CCN(CCCc2ccccc2)CC1`, the result in experiment [1] and in experiment [2] was inactive.

Regarding `C[C@H]1CN(CCCc2ccccc2)CC[C@@]1(C)c1cccc(O)c1`, the AD50 in the experiment filed under Mus musculus [9] was determined as 0.28 mg/kg.
